Laboratory results reported in ChEMBL document CHEMBL1806392, “Phytochemical studies on Stemona aphylla: isolation of a new stemofoline alkaloid and six new stemofurans” (2011).
Values after ≈ are worked out from the molar mass of the structure shown.

Experiments:
[1] = target: Acetylcholinesterase (Homo sapiens) (UniProt P22303)
Candida albicans = test: Antifungal activity against Candida albicans by broth dilution method; type: functional
Summary of the method: (§1)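 Antifungal MIC determined by broth dilution, reported in µg/mL. Amphotericin B served as the positive control.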

Cryptococcus neoformans = test: Antifungal activity against Cryptococcus neoformans by broth dilution method; type: functional
Summary of the method: as §1

Escherichia coli = test: Antibacterial activity against Escherichia coli by broth dilution method; type: functional
Summary of the method: (§2)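 Broth dilution MIC determination against the bacterium, reported in µg/mL. Gentamicin served as the positive control.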

Klebsiella pneumoniae = test: Antibacterial activity against Klebsiella pneumoniae by broth dilution method; type: functional
Summary of the method: as §2

Staphylococcus aureus [2] = test: Antibacterial activity against Staphylococcus aureus by broth dilution method; type: functional
Summary of the method: as §2

Staphylococcus aureus [3] = test: Antibacterial activity against methicillin-resistant Staphylococcus aureus by broth dilution method; type: functional
Summary of the method: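 Broth dilution giving an MIC in µg/mL, with gentamicin as the antibacterial positive control. The same series covered E. coli, K. pneumoniae, S. aureus, S. pyogenes and two fungi.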

Streptococcus pyogenes = test: Antibacterial activity against Streptococcus pyogenes by broth dilution method; type: functional
Summary of the method: as §2

Chain of Acetylcholinesterase (Homo sapiens) (P22303 whole entry): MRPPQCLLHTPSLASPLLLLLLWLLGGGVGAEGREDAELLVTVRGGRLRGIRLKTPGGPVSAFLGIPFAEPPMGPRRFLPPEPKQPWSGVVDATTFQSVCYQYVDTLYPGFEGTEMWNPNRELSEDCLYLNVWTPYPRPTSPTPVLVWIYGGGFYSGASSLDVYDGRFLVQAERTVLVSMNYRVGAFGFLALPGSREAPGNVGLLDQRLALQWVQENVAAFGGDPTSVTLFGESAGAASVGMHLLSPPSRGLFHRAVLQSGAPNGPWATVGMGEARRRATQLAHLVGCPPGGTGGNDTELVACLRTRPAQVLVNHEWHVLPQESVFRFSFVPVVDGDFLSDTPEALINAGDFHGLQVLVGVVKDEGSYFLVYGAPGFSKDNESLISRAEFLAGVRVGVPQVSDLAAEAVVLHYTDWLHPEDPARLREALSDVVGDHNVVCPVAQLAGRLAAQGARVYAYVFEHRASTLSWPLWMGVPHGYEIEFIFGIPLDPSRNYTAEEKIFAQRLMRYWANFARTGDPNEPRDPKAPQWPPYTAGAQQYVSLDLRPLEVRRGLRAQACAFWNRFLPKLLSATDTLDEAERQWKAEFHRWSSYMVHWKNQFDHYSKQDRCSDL

Row | Compound | MIC [1] [ng] | MIC (Candida albicans) [µg/mL] | MIC (Cryptococcus neoformans) [µg/mL] | MIC (Escherichia coli) [µg/mL] | MIC (Klebsiella pneumoniae) [µg/mL] | MIC (Staphylococcus aureus [2]) [µg/mL] | MIC (Staphylococcus aureus [3]) [µg/mL] | MIC (Streptococcus pyogenes) [µg/mL]
1 | CC/C=C/[C@@]12[C@@H]3C[C@H]4[C@H]5[C@H](C)/C(=C6/OC(=O)C(C)=C6OC)O[C@]5(O3)[C@@H]1CCN42 | 5 |  |  |  |  |  |  | 
2 | CCCC[C@@]12C3CCN1[C@H]1C[C@H]2O[C@@]32O/C(=C3\OC(=O)C(C)=C3OC)[C@@H](C)[C@H]12 | 10 |  |  |  |  |  |  | 
3 | CC[C@H](O)C[C@@]12[C@@H]3C[C@H]4[C@H]5[C@H](C)/C(=C6/OC(=O)C(C)=C6OC)O[C@]5(O3)[C@@H]1CCN42 | 10 |  |  |  |  |  |  | 
4 | CC[C@H](O)C[C@@]12[C@@H]3C[C@H]4[C@H]5[C@H](C)/C(=C6\OC(=O)C(C)=C6OC)O[C@]5(O3)[C@@H]1CCN42 | 10 |  |  |  |  |  |  | 
5 | CC[C@H](O)C[C@@]12[C@@H]3C[C@H]4[C@H]5[C@H](C)[C@@H]([C@@H]6OC(=O)C(C)=C6OC)O[C@]5(O3)[C@@H]1CCN42 | 100 |  |  |  |  |  |  | 
6 | CC[C@H](O)C[C@@]12[C@@H]3C[C@H]4[C@H]5[C@H](C)[C@@H]([C@H]6OC(=O)C(C)=C6OC)O[C@]5(O3)[C@@H]1CCN42 | 50 |  |  |  |  |  |  | 
7 | C[C@@H]1[C@H](O)[C@@H](C)/C=C/C=C/C=C/C=C/C=C/C=C/C=C/[C@H](O[C@@H]2O[C@H](C)[C@@H](O)[C@H](N)[C@@H]2O)C[C@@H]2O[C@](O)(C[C@@H](O)C[C@@H](O)[C@H](O)CC[C@@H](O)C[C@@H](O)CC(=O)O[C@H]1C)C[C@H](O)[C@H]2C(=O)O [AMPHOTERICIN B] |  | 15.6 (≈ 16.9 µM) | 3.9 (≈ 4.22 µM) |  |  |  |  | 
8 | COc1cc(-c2cc3c(O)cccc3o2)c(C)c(O)c1C [STEMOFURAN E] |  | 31.3 (≈ 110 µM) | 7.8 (≈ 27.4 µM) | 62.5 (≈ 220 µM) | 62.5 (≈ 220 µM) | 62.5 (≈ 220 µM) | 15.6 (≈ 54.9 µM) | 
9 | COc1cc(-c2cc3c(O)cccc3o2)c(C)c(OC)c1C [STEMOFURAN J] |  | 31.3 (≈ 105 µM) | 7.8 (≈ 26.1 µM) | 62.5 (≈ 209 µM) | 62.5 (≈ 209 µM) | 62.5 (≈ 209 µM) | 15.6 (≈ 52.3 µM) | 62.5 (≈ 209 µM)
10 | COc1cc(O)c(C)c(-c2cc3c(O)cc(OC)cc3o2)c1 [STEMOFURAN M] |  | 31.3 (≈ 104 µM) | 31.3 (≈ 104 µM) | 125 (≈ 416 µM) | 62.5 (≈ 208 µM) | 31.3 (≈ 104 µM) | 31.3 (≈ 104 µM) | 62.5 (≈ 208 µM)
11 | COc1cc(OC)c(C)c(-c2cc3c(O)cc(OC)cc3o2)c1 [STEMOFURAN P] |  | 15.6 (≈ 49.6 µM) | 7.8 (≈ 24.8 µM) | 62.5 (≈ 199 µM) | 125 (≈ 398 µM) | 31.3 (≈ 99.6 µM) | 62.5 (≈ 199 µM) | 
12 | GENTAMICIN |  |  |  | 11.3 | 11.3 | 22.5 | 45 | 5.6
